Where two headings read alike, the source gives them in different places.
Experiments:
SpyCas9 [1] = target: T1, SpyCas9 (Streptococcus pyogenes serotype M1, UniProt Q99ZW2); assay: biochemical; settings: for IC50: Spy Cas9; for activity on Cas9 (structure–activity relationship of pamoic acid): SpyCas9, standard assay conditions
SpyCas9 [2] = assay: biochemical; design: species or system Streptococcus pyogenes
SauCas9 [3] = target: T2, SauCas9 (Staphylococcus aureus, UniProt J7RUA5); assay: In vitro purified enzyme activity assay for SauCas9; assay type: biochemical; settings: IC50, in vitro purified enzyme assay, Sau Cas9
T2 sequence (J7RUA5 1-1053): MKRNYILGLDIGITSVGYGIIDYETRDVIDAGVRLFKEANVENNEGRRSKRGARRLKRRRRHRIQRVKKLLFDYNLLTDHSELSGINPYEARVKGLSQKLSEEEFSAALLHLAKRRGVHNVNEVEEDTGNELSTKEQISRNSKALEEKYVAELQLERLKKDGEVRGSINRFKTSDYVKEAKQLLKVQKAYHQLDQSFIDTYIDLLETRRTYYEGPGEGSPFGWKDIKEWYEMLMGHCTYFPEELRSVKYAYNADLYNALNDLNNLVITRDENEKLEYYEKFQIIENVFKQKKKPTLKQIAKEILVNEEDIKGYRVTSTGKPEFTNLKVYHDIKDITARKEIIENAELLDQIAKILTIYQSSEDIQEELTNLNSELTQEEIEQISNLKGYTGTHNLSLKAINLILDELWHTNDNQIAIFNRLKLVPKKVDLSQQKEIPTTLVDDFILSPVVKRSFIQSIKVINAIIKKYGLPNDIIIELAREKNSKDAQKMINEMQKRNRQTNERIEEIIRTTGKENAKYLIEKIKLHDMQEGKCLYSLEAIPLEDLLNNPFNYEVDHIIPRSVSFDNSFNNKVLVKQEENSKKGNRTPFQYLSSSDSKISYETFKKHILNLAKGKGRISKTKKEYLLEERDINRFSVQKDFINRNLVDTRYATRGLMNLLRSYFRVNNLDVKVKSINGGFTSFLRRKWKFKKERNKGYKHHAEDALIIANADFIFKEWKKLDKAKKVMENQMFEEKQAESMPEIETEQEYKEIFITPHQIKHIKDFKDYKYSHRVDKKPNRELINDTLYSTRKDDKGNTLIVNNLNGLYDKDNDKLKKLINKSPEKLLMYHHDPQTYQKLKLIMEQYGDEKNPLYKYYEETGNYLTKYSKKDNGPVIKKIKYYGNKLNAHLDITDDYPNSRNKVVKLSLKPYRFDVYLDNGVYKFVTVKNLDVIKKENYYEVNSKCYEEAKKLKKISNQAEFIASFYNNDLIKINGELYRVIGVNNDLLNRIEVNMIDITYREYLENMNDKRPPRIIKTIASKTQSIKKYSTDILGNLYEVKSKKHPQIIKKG

SpyCas9 [4] = target: T1, SpyCas9; assay: Two-plasmid-based bacterial survival assay; assay type: cell-based; settings: IC50, bacteria-based assay, Spy Cas9; bacterial survival assay using pCas and pTarget-sgSSEA plasmids, E. coli MG1655
Procedure, shortened: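 E. coli MG1655 competent cells carrying pCas (SpyCas9) electroporated with pTarget-sgSSEA, or the pT-sgControl plasmid as reference. Test compound added to the electroporated bacteria for 1.5 h at 32 °C, then plated on LB with kanamycin and spectinomycin and incubated overnight. Colonies counted and expressed as a percentage of the compound-treated sgControl strain at the same concentration (100%).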

SpyCas9 [5] = target: T1, SpyCas9; assay type: cell-based
Procedure, shortened: (§1)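 MG1655 competent cells carrying pCas (SpyCas9 or SauCas9) were electroporated with 300 ng pTarget-sgSSEA (867 bp) or its Sau version, which carries an 867-bp homologous recombination repair template. Test compound was added to 700 μl LB right after electroporation, held 1.5 h at 32 °C, then plated on LB agar with 100 μg/ml kanamycin and 100 μg/ml spectinomycin. The SSEA site was genotyped by PCR.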

SauCas9 [6] = target: T2, SauCas9; assay type: cell-based
Procedure, shortened: as §1

SpyCas9 [7] = target: T1, SpyCas9; assay: GFP-disruption assay in HEK293FT cells; assay type: cell-based
SpyCas9 [8] = target: T1, SpyCas9; assay type: cell-based; remark: listed apart in the source
Procedure, shortened: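 HEK293FT cells, ~2 × 10^5 per well, were seeded 1 day before transfection (Lipofectamine 3000) with 1 μg PX459-SpyCas9-sgCOSMC, -sgEMX1 or -sgControl. Test compound was added 0 or 6 h post-transfection, and cells were kept 24 h at 37 °C, then selected with 2.5 μg/ml puromycin for 36–48 h. Target loci were PCR-amplified, Sanger-sequenced and scored by TIDE.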

SauCas9 [9] = target: T2, SauCas9; assay: SauCas9-mediated genome editing of COSMC in HEK293FT cells, TIDE analysis; assay type: cell-based
Procedure, shortened: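 HEK293FT wt cells were co-transfected (Lipofectamine 3000) with 1 μg miniCMV-SaCas9 and 1 μg pGL3 carrying sgCOSMC-Sau or sgControl. Test compound was added right after transfection for 24 h, followed by 2.5 μg/ml puromycin selection. The COSMC locus was PCR-amplified (40 cycles), Sanger-sequenced, and editing efficiency was obtained by TIDE analysis.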

BE4 base editor = BE4 base editor (Streptococcus pyogenes, UniProt Q99ZW2, D10A); assay: BE4-mediated base editing of EMX1 in HEK293FT cells, EditR analysis; assay type: cell-based
FnoCas12a = FnoCas12a (Francisella tularensis subsp. novicida, UniProt A0Q7Q2); assay type: biochemical
LbaCas12a = LbaCas12a activity assay; assay type: biochemical, Lachnospiraceae bacterium; settings: complete inhibition refers to 50 μM or above
[10] = test system: SpyCas9-mediated genome editing of PCSK9; assay: SpyCas9-mediated anti-PCSK9 mouse model by hydrodynamic injection; assay type: in vivo, BALB/c mice; settings: for plasma total cholesterol restored to the level of the control: 3rd blood collection
Procedure, shortened: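 On days 1, 4 and 7, 90 μg PX459-SpyCas9-sgPCSK9 or -sgControl in 2 ml saline was injected hydrodynamically into the tail vein over 5–8 s. Orbital blood (~100 μl) was taken days 2, 5 and 8, and heparin plasma (20 μl) was assayed by PCSK9 ELISA.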

E. coli MG1655 = assay: Toxicity to bacteria in the two-plasmid-based bacterial survival assay; assay type: cell-based; settings: for toxicity to E. coli: MG1655, bacterial survival assay
Procedure, shortened: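 MG1655 pCas-competent cells were electroporated with pT-sgControl. Test compound was added to 700 μl LB immediately afterwards and incubated 1.5 h at 32 °C, then plated on LB agar with kanamycin and spectinomycin (100 μg/ml each). Colonies were counted after overnight incubation; biological replicates n = 3.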

SpyCas9 [11] = target: T1, SpyCas9; assay: Surface plasmon resonance assay; assay type: binding
Procedure, shortened: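 His-tagged SpyCas9, Ni–NTA purified and imidazole-eluted, amine-coupled to a CM5 chip at 100 μg/ml. Test compounds were diluted in 1× PBST to a series of concentrations and injected at 30 μl/min, with 120 s association and 120 s dissociation. Equilibrium KD was fitted from the response curves.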

[12] = in humans; cited from earlier work
[13] = IC50, in vitro purified enzyme assay, linear substrates (87 bp oligonucleotide or 2.5 kb linear DNA)
[14] = IC50, in vitro purified enzyme assay, supercoil (circular) plasmid substrate pcDNA3.1/CT-GFP
[15] = linear substrates (87 bp oligonucleotide)
[16] = supercoil (circular) plasmid substrate

Row | SMILES | IC50 (SpyCas9 [1]; [13]) | IC50 (SpyCas9 [1]; [14]) | IC50 (SauCas9 [3]; [15]) | IC50 (SauCas9 [3]; [16]) | IC50 (SpyCas9 [4]) | IC50 (SpyCas9 [5]) | IC50 (SauCas9 [6]) | effect on the activity of FnoCas12a (FnoCas12a) | effect on the activity of LbaCas12a (LbaCas12a) | activity on Cas9 (structure–activity relationship of pamoic acid) (SpyCas9 [1]) | further results
1 | CN1CCCN=C1/C=C/c1cccc(O)c1 [Oxantel pamoate] |  |  |  |  |  |  |  |  |  |  | IC50 (SpyCas9 [1]; read-out: IC50, in vitro purified enzyme assay, supercoil (circular) plasmid substrate pcDNA3.1/CT-GFP): > 200 µM
2 | CC1(C)[C@@H](OC(=O)CCC(=O)O)CC[C@]2(C)[C@H]3C(=O)C=C4[C@@H]5C[C@@](C)(C(=O)O)CC[C@]5(C)CC[C@@]4(C)[C@]3(C)CC[C@@H]12 [Carbenoxolone] | 5 to 10 µM | ~100 µM | 25 to 50 µM | 100 to 200 µM | ~200 µM | 50 to 100 µM | 100 to 200 µM | inactive to or weakly inhibited | inactive to or weakly inhibited |  | effect of mutation of catalytic residues D10 or H840 on the IC50 (SpyCas9 [2]): did not affect; IC50 (SpyCas9 [7]): 10 to 20 µM; IC50 (SpyCas9 [8]): 20 to 50 µM; IC50 (SauCas9 [9]): 20 to 50 µM; IC50 (BE4 base editor): 20 to 50 µM; effect on the basal level of PCSK9 in vehicle-treated (sgControl) mice ([10]; 160 mg/kg): did not interfere; plasma total cholesterol restored to the level of the control ([10]; 160 mg/kg): largely restored; preventive effect on loss of plasma PCSK9 ([10]; high doses of 80 or 160 mg/kg, 2nd or 3rd treatment cycle): strong preventive effects; toxicity to E. coli (E. coli MG1655): did not appear to be much toxic
3 | O=C(O)c1cc(/N=N/c2ccc(O)c(C(=O)O)c2)ccc1O [Olsalazine, olsalazine] |  |  |  |  |  |  |  |  |  | inactive | 
4 | Nc1ccc(O)c(C(=O)O)c1 [5-aminosalicylic acid] |  |  |  |  |  |  |  |  |  | inactive | 
5 | O=C(O)c1ccccc1O [Salicylic acid, salicylic acid] |  |  |  |  |  |  |  |  |  | inactive | 
6 | COc1cccc2c1C(=O)c1c(O)c3c(c(O)c1C2=O)C[C@@](O)(C(=O)CO)C[C@@H]3O[C@H]1C[C@H](N)[C@@H](O)[C@H](C)O1 [Epirubicin] | 2 to 5 µM | 2 to 5 µM | 6.25 to 12.5 µM | 3.13 to 6.25 µM | 3.13 to 6.25 µM | 6.25 to 12.5 µM | ~6.25 µM | completely inhibit | completely inhibit |  | Kd (SpyCas9 [11]): > 1000 µM; toxicity to electroporated bacteria (E. coli MG1655; at a concentration of 50 μM): significant toxicity; site of metabolism / elimination [12]: mainly metabolized in human liver
7 | OCCOCCN1CCN(C(c2ccccc2)c2ccc(Cl)cc2)CC1 (stereo not shown) [Hydroxyzine pamoate] | 20 to 50 µM | > 200 µM |  |  |  |  |  |  |  |  | 
8 | O=C(O)c1cc2ccccc2c(Cc2c(O)c(C(=O)O)cc3ccccc23)c1O [Pamoic acid] | 10 to 20 µM | 400 to 600 µM | 25 to 50 µM | 500 to 1000 µM | 200 to 400 µM | ~400 µM | 250 to 500 µM | inactive to or weakly inhibited | inactive to or weakly inhibited |  | effect of mutation of catalytic residues D10 or H840 on the IC50 (SpyCas9 [2]): did not affect; IC50 (SpyCas9 [7]): 20 to 50 µM; IC50 (SpyCas9 [8]): 20 to 50 µM; IC50 (SauCas9 [9]): 20 to 50 µM; IC50 (BE4 base editor): ~50 µM; plasma total cholesterol restored to the level of the control ([10]; 80 mg/kg): largely restored; effect on the basal level of PCSK9 in vehicle-treated (sgControl) mice ([10]; 160 mg/kg): did not interfere; plasma total cholesterol restored to the level of the control ([10]; 160 mg/kg): largely restored; restoration of plasma PCSK9 level ([10]; 80 or 160 mg/kg intraperitoneal, 1st, 2nd, or 3rd treatment cycle): completely restore; dose from which a dose-dependent preventative effect on plasma PCSK9 starts ([10]; intraperitoneal): ≥ 20 mg/kg; effect on PCSK9 allele modifications in liver (NGS) ([10]; medium dose of 40 mg/kg): largely reduced but not totally prevented; toxicity to E. coli (E. coli MG1655): did not appear to be much toxic; site of metabolism / elimination [12]: mainly metabolized in human liver

— paper PMC11951523 (Genome Biology, 2025)
